≈ marks a conversion by molar mass, not a printed value.
Experiments:
Human adenovirus 5 [1] = assay: Virucidal activity against Adenovirus 5 ATCC VR-1516 infected in human A549 cells assessed as viral cytopathic effect at pH 4 incubated for 1 hr measured after 6 days by three-fold serial dilution assay; assay type: functional, organism-based
Procedure, shortened: (§1)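 Virus was diluted in 20 mM PBS or 5 mM acetate saline buffer with 2.5% glycerol and mixed 1:1 with threefold compound dilutions (quadruplicate) for 60 min at room temperature. It was neutralized with 2× D-MEM/F12 plus 20% FBS for 60 min, then adsorbed 1–2 h at 37 °C onto A549 (Ad5) or Vero (HSV-1) cells. Cells were washed, grown 6 days, and CPE read by CCK-8. IC50 came from a sigmoidal fit with top fixed at 100.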

Human alphaherpesvirus 1 = assay: Virucidal activity against Herpes simplex virus (type 1 / strain F) ATCC VR-733 infected in african geen monkey Vero cells assessed as viral cytopathic effect at pH 7 incubated for 1 hr measured after 6 days by three-fold serial dilution assay; assay type: functional, organism-based; procedure, shortened: as §1
Escherichia coli [2] = assay: Bactericidal activity against Escherichia coli ATCC 25922 at pH 7 after 1 hr by CLSI method; assay type: functional; conditions: ATCC 25922, 1 h
Procedure, shortened: (§2)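 MBC by modified CLSI M26-A: broth replaced with 0.9% acetate saline buffer pH 4 or PBS pH 7. Mid-log bacteria were centrifuged and resuspended in buffer, then added to serial twofold compound dilutions (final 10⁵–10⁶ CFU/mL) for 1 h at room temperature. Aliquots were plated on agar (24 h, 35 °C) and CFU counted. MBC is the lowest concentration giving >99.9% kill.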

Escherichia coli [3] = assay: Bactericidal activity against Escherichia coli ATCC 25922 at pH 4 after 1 hr by CLSI method; assay type: functional; conditions: ATCC 25922, 1 h; procedure, shortened: as §2
Staphylococcus aureus [4] = assay: Bactericidal activity against Staphylococcus aureus ATCC 29213 at pH 7 after 1 hr by CLSI method; assay type: functional; conditions: ATCC 29213, 1 h; procedure, shortened: as §2
Human adenovirus 5 [5] = assay: Ratio of IC50 for Adenovirus 5 ATCC VR-1516 at pH 7 to IC50 for Adenovirus 5 ATCC VR-1516 at pH 4; assay type: functional
Procedure, shortened: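 Ad5 virucidal IC50 was determined in PBS (pH 7) and acetate saline buffer (pH 4) using 60 min room-temperature exposure, neutralization, A549 infection, 6-day CPE by CCK-8 and sigmoidal fit. The ratio is IC50 at pH 7 over IC50 at pH 4.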

Staphylococcus aureus [6] = assay: Bactericidal activity against Staphylococcus aureus ATCC 29213 at pH 4 after 1 hr by CLSI method; assay type: functional; conditions: ATCC 29213, 1 h; procedure, shortened: as §2
Human adenovirus 5 [7] = assay: Virucidal activity against Adenovirus 5 ATCC VR-1516 infected in human A549 cells assessed as viral cytopathic effect at pH 7 incubated for 1 hr measured after 6 days by three-fold serial dilution assay; assay type: functional, organism-based; procedure, shortened: as §1
Staphylococcus aureus [8] = assay: Ratio of MBC for Staphylococcus aureus ATCC 29213 at pH 7 to MBC for Staphylococcus aureus ATCC 29213 at pH 4; assay type: functional
Procedure, shortened: (§3)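 MBC was measured in PBS pH 7 and in acetate saline buffer pH 4 (1 h room-temperature exposure, >99.9% kill endpoint, CFU plating). The ratio is MBC at pH 7 over MBC at pH 4.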

Escherichia coli [9] = assay: Ratio of MBC for Escherichia coli ATCC 25922 at pH 7 to MBC for Escherichia coli ATCC 25922 at pH 4; assay type: functional; procedure, shortened: as §3
[10] = Toxicity in epiocular tissue irritancy model (unknown origin) assessed as tissue viability up to 46 mins relative to control; assay type: tissue-based, Eye; conditions: read-out: Activity
Procedure, shortened: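 EpiOcular tissue model: after exposure, tissues were rinsed in PBS and held in MTT for 3 h, then extracted overnight. Viability was read from MTT absorbance against untreated control and correlated with a Draize-type irritancy score.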

[11] = Stability of the compound in aqueous solution; assay type: physicochemical; conditions: buffer
[12] = Human mastadenovirus C, ATCC VR-1516, A549, read-out: IC50
[13] = Human alphaherpesvirus 1, Strain F ATCC VR 733, Vero, read-out: IC50

CC(C)(CCS(=O)(=O)CCO)N(Cl)Cl
IC50 (Human adenovirus 5 [1]; [12]): 1400 nM
IC50 (Human alphaherpesvirus 1; [13]): 700 nM
MBC (Escherichia coli [2]): 8 µg/mL (≈ 30.3 µM)
MBC (Escherichia coli [3]): 0.5 µg/mL (≈ 1.89 µM)
MBC (Staphylococcus aureus [4]): 16 µg/mL (≈ 60.6 µM)
Ratio IC50 (Human adenovirus 5 [5]): 3.2
MBC (Staphylococcus aureus [6]): 1 µg/mL (≈ 3.79 µM)
IC50 (Human adenovirus 5 [7]; [12]): 4500 nM
Ratio (Staphylococcus aureus [8]): 16
Ratio (Escherichia coli [9]): 16

CC(C)(CCS(=O)(=O)CCCO)N(Cl)Cl
IC50 (Human adenovirus 5 [1]; a549): ND(Unstable)
IC50 (Human alphaherpesvirus 1; vero): ND(Unstable)
IC50 (Human adenovirus 5 [7]; a549): ND(Unstable)

CC(C)(CO)CS(=O)(=O)CCC(C)(C)N(Cl)Cl
IC50 (Human adenovirus 5 [1]; [12]): 1800 nM
IC50 (Human alphaherpesvirus 1; [13]): 900 nM
MBC (Escherichia coli [2]): 64 µg/mL (≈ 209 µM)
MBC (Escherichia coli [3]): 4 µg/mL (≈ 13.1 µM)
MBC (Staphylococcus aureus [4]): 128 µg/mL (≈ 418 µM)
MBC (Staphylococcus aureus [6]): 2 µg/mL (≈ 6.53 µM)
IC50 (Human adenovirus 5 [7]; [12]): 9600 nM

CC(C)(CCS(=O)(=O)CCCCCCCCO)N(Cl)Cl
IC50 (Human adenovirus 5 [1]; a549): ND(Unstable)
MBC (Escherichia coli [2]): 256 µg/mL (≈ 735 µM)
MBC (Staphylococcus aureus [4]): 128 µg/mL (≈ 367 µM)
IC50 (Human adenovirus 5 [7]; [12]): 32000 nM

CC(C)(CCS(=O)(=O)CC(O)CO)N(Cl)Cl (stereo not drawn)
IC50 (Human adenovirus 5 [1]; [12]): 2700 nM
viability at 46 min [10]: 50%
IC50 (Human alphaherpesvirus 1; [13]): 1500 nM
MBC (Escherichia coli [2]): 16 µg/mL (≈ 54.4 µM)
MBC (Escherichia coli [3]): 2 µg/mL (≈ 6.8 µM)
MBC (Staphylococcus aureus [4]): 4 µg/mL (≈ 13.6 µM)
Ratio IC50 (Human adenovirus 5 [5]): 10
MBC (Staphylococcus aureus [6]): 2 µg/mL (≈ 6.8 µM)
IC50 (Human adenovirus 5 [7]; [12]): 26000 nM
Ratio (Staphylococcus aureus [8]): 2
Ratio (Escherichia coli [9]): 8

CC(C)(CCS(=O)(=O)C[C@H](O)CO)N(Cl)Cl
IC50 (Human adenovirus 5 [1]; [12]): 2200 nM
IC50 (Human alphaherpesvirus 1; [13]): 1200 nM
MBC (Escherichia coli [2]): 32 µg/mL (≈ 109 µM)
MBC (Escherichia coli [3]): 2 µg/mL (≈ 6.8 µM)
MBC (Staphylococcus aureus [4]): 4 µg/mL (≈ 13.6 µM)
MBC (Staphylococcus aureus [6]): 2 µg/mL (≈ 6.8 µM)
IC50 (Human adenovirus 5 [7]; [12]): 14000 nM

CC(C)(CCS(=O)(=O)C[C@@H](O)CO)N(Cl)Cl
IC50 (Human adenovirus 5 [1]; [12]): 2400 nM
IC50 (Human alphaherpesvirus 1; [13]): 1000 nM
MBC (Escherichia coli [2]): 32 µg/mL (≈ 109 µM)
MBC (Escherichia coli [3]): 2 µg/mL (≈ 6.8 µM)
MBC (Staphylococcus aureus [4]): 4 µg/mL (≈ 13.6 µM)
MBC (Staphylococcus aureus [6]): 1 µg/mL (≈ 3.4 µM)
IC50 (Human adenovirus 5 [7]; [12]): 13000 nM

CC(C)(CCS(=O)(=O)CC(O)C(O)CO)N(Cl)Cl (stereo not drawn)
MBC (Escherichia coli [2]): 128 µg/mL (≈ 395 µM)
MBC (Escherichia coli [3]): 2 µg/mL (≈ 6.17 µM)
MBC (Staphylococcus aureus [4]): 32 µg/mL (≈ 98.7 µM)
MBC (Staphylococcus aureus [6]): 1 µg/mL (≈ 3.08 µM)

CC(C)(CCS(=O)(=O)C(CO)C(O)CO)N(Cl)Cl (stereo not drawn)
IC50 (Human adenovirus 5 [1]; [12]): 1500 nM
IC50 (Human alphaherpesvirus 1; [13]): 3000 nM
MBC (Escherichia coli [2]): 64 µg/mL (≈ 197 µM)
MBC (Escherichia coli [3]): 2 µg/mL (≈ 6.17 µM)
MBC (Staphylococcus aureus [4]): 16 µg/mL (≈ 49.3 µM)
MBC (Staphylococcus aureus [6]): 2 µg/mL (≈ 6.17 µM)
IC50 (Human adenovirus 5 [7]; [12]): 19000 nM

CC(C)(CCS(=O)(=O)CCC(O)CO)N(Cl)Cl (stereo not drawn)
IC50 (Human adenovirus 5 [1]; [12]): 1400 nM
IC50 (Human alphaherpesvirus 1; [13]): 1200 nM
MBC (Escherichia coli [2]): 64 µg/mL (≈ 208 µM)
MBC (Escherichia coli [3]): 2 µg/mL (≈ 6.49 µM)
MBC (Staphylococcus aureus [4]): 16 µg/mL (≈ 51.9 µM)
MBC (Staphylococcus aureus [6]): 1 µg/mL (≈ 3.24 µM)
IC50 (Human adenovirus 5 [7]; [12]): 18000 nM

CC(C)(CCS(=O)(=O)CCCCC(O)CO)N(Cl)Cl (stereo not drawn)
IC50 (Human adenovirus 5 [1]; a549): ND(Unstable)
IC50 (Human alphaherpesvirus 1; vero): ND(Unstable)
IC50 (Human adenovirus 5 [7]; a549): ND(Unstable)

CO[C@H]1O[C@H](CS(=O)(=O)CCC(C)(C)N(Cl)Cl)[C@@H](O)[C@H](O)[C@H]1O
MBC (Escherichia coli [2]): 512 µg/mL (≈ 1290 µM)
MBC (Escherichia coli [3]): 8 µg/mL (≈ 20.2 µM)
MBC (Staphylococcus aureus [4]): 256 µg/mL (≈ 646 µM)
MBC (Staphylococcus aureus [6]): 8 µg/mL (≈ 20.2 µM)

CC(=O)OCC(O)CS(=O)(=O)CCC(C)(C)N(Cl)Cl (stereo not drawn)
MBC (Escherichia coli [2]): 64 µg/mL (≈ 190 µM)
MBC (Escherichia coli [3]): 2 µg/mL (≈ 5.95 µM)
MBC (Staphylococcus aureus [4]): 32 µg/mL (≈ 95.2 µM)
MBC (Staphylococcus aureus [6]): 4 µg/mL (≈ 11.9 µM)

CC(=O)OCC(CS(=O)(=O)CCC(C)(C)N(Cl)Cl)OC(C)=O (stereo not drawn)
MBC (Escherichia coli [2]): 128 µg/mL (≈ 338 µM)
MBC (Escherichia coli [3]): 1 µg/mL (≈ 2.64 µM)
MBC (Staphylococcus aureus [4]): 128 µg/mL (≈ 338 µM)
MBC (Staphylococcus aureus [6]): 2 µg/mL (≈ 5.29 µM)

CC(C)(CS(=O)(=O)CCO)N(Cl)Cl
IC50 (Human adenovirus 5 [1]; [12]): 2300 nM
IC50 (Human alphaherpesvirus 1; vero): ND(Unstable)
MBC (Escherichia coli [3]): 1 µg/mL (≈ 4 µM)
MBC (Staphylococcus aureus [6]): 1 µg/mL (≈ 4 µM)
IC50 (Human adenovirus 5 [7]; a549): ND(Unstable)

CN(CCO)S(=O)(=O)CCC(C)(C)N(Cl)Cl
IC50 (Human adenovirus 5 [1]; [12]): 1500 nM
IC50 (Human alphaherpesvirus 1; [13]): 1200 nM
MBC (Escherichia coli [2]): 64 µg/mL (≈ 218 µM)
MBC (Escherichia coli [3]): 2 µg/mL (≈ 6.82 µM)
MBC (Staphylococcus aureus [4]): 128 µg/mL (≈ 437 µM)
MBC (Staphylococcus aureus [6]): 1 µg/mL (≈ 3.41 µM)
IC50 (Human adenovirus 5 [7]; [12]): 14000 nM

CN(CCCO)S(=O)(=O)CCC(C)(C)N(Cl)Cl
IC50 (Human adenovirus 5 [1]; a549): ND(Unstable)
IC50 (Human alphaherpesvirus 1; vero): ND(Unstable)
Stability [11]: Stable
IC50 (Human adenovirus 5 [7]; a549): ND(Unstable)
